Screening results from PubChem.
ABHD4 inh = ABHD4 inhibitors, primary screen, biochemical, fluorescence polarization, mouse | (Lyso)-N-acylphosphatidylethanolamine lipase (Mus musculus), Q8VD66 | purified mABHD4, FP-Rh probe fluorescence polarization | inhibition, % at 8.92 µM | 370,000 compounds, 0.54% hits | AID 720543, 2013;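 active = inhibition exceeding the mean over every tested compound plus 3 SD, cut at about 30% in these data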
Target sequence (Q8VD66 whole entry, looked up): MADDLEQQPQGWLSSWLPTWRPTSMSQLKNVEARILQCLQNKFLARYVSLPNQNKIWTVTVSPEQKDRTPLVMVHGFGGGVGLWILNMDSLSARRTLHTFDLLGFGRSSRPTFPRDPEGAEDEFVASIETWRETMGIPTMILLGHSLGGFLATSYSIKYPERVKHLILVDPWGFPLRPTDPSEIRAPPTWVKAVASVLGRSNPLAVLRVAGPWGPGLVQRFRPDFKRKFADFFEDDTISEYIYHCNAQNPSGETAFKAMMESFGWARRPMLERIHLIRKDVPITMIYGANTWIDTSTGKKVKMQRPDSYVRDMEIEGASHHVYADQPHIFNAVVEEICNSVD
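Assay system: wild-type mouse ABHD4 protein; compound: single nominal dose of 8.92 µM, 0.89% DMSO final; schedule: 45 min + 60 min at 25 °C; measured by: FP readout, ex 525 nm / em 598 nm; evaluation: % inhibition of FP-Rh probe binding versus controls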
LEDGF integ inh = blockers of LEDGF/p75-dependent integrase strand transfer – biochemical, TR-FRET, high throughput, primary screen; HIV-1 integrase (with human LEDGF/p75); AID 743269, 2014; 370,000 compounds, 0.64% hits; TR-FRET IN-LEDGF/p75 DNA integration, Eu/Cy5; inhibition, % at 3.7 µM;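 active = inhibition above the screen-wide mean plus 3 SD, cut at about 13% in these data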;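 also: signal is the Cy5 over europium emission ratio at 671 and 618 nm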
rCAG RNA binder = binders of r(CAG) RNA repeats, primary screen, biochemical, fluorescence; r(CAG) RNA repeat, TO-PRO-1 dye displacement fluorescence; inhibition, % at 3 µM; 370,000 compounds, 1.3% hits; AID 651821, 2012;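 active = inhibition above the plate cutoff, the mean of all test compounds on that plate plus 3 SD, cut at about 35% in these data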;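 also: higher means more dye released from RNA so lower well fluorescence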
PRMT1 inh = PRMT1 methyltransferase inhibitors, primary screen, biochemical, fluorescence polarization; recombinant PRMT1, activity-based probe fluorescence polarization; AID 652257, 2013; 370,000 compounds, 1.3% hits; inhibition, % at 2.79 µM; Protein arginine N-methyltransferase 1 (Homo sapiens), Q99873;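 active = inhibition above about 21% made by adding two undisclosed values, limit read from the data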
DAGLB inhibitor = DAGLB lipase inhibitors, primary screen, biochemical, fluorescence, HTS; HEK293T DAGLB membrane lysate, EnzChek fluorogenic substrate; inhibition, % at 5.17 µM; 340,000 compounds, 0.059% hits; in the data active = inhibition above about 34%
HTRA1 inhibitor = HTRA1 serine protease inhibitors, primary screen, biochemical, fluorescence polarization, HTS | Q92743 | recombinant HTRA1, FP-rhodamine activity-based probe | inhibition, % at 5.96 µM | 340,000 compounds, 0.5% hits | AID 504803, 2011; in the data active = inhibition above about 36%
rCAG binder conf = small molecules binding CAG repeat RNA – biochemical, fluorescence, confirmation | 4,300 compounds, 70% hits | r(CAG) RNA repeat, TO-PRO-1 dye displacement fluorescence | AID 652065, 2013 | shares compounds with rCAG RNA binder | inhibition, % at 3 µM;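 active = inhibition above a per-plate cutoff, the mean inhibition of sample wells plus 3 SD, cut at about 35% in these data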;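 also: loss of TO-PRO-1 fluorescence as compound displaces dye from 1x1 AA loop RNA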
dCAG dye counter = displacement of TO-PRO-1 from CAG DNA duplex, counter-screen for rCAG RNA repeat binder project, biochemical, fluorescence, TO-PRO-1 dye, d(CAG) DNA oligo. shares compounds with rCAG RNA binder. d(CAG) DNA oligo TO-PRO-1 dye displacement. inhibition, % at 3 µM. 4,300 compounds, 94% hits. AID 652068, 2013;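 active = inhibition above its plate's cutoff, the mean test-well inhibition plus 3 SD, cut at about 4.8% in these data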;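 also: hits displace the dye from DNA and so lower well fluorescence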
Large screens that a line does not name were inactive (follow-up assays come after a bar, where shown). Shown are actives, neighbours in structure and some others; about 3.2% of the full set was active somewhere.

CC(Oc1ccccc1Cl)C(=O)Nc1ccc(S(=O)(=O)Nc2nccs2)cc1 (stereo unspecified)	rCAG RNA binder 54 | rCAG binder conf 54 | dCAG dye counter 13
COc1cc(OC)cc(C(=O)Nc2ccc(S(=O)(=O)Nc3ccccn3)cc2)c1	none
Cc1cccc(-c2nnc(SCC(=O)Nc3ccc(OCc4ccccc4)cc3)n2Cc2ccco2)c1	none (no result: DAGLB inhibitor, HTRA1 inhibitor)
O=C(NC(NC(=S)Nc1ccccc1C(=O)O)C(Cl)(Cl)Cl)c1cccc([N+](=O)[O-])c1 (stereo unspecified)	rCAG RNA binder 56.1 | rCAG binder conf 60.3 | dCAG dye counter 24.4
CS(=O)(=O)C1=NSC2=NC(=O)/C(=C\c3cccn3-c3ccc(Cl)cc3)C(=N)N21	rCAG RNA binder 84.7 | rCAG binder conf 84.6 | dCAG dye counter 54.1
Cc1ccccc1N(CC(=O)NCc1ccncc1)S(C)(=O)=O	none
CNC(=O)CN1C(=O)CSc2nc(C)cc(C)c21	none
CCCCCCCNC(=O)C1(CC2CC(c3ccccc3)=NO2)CCN(C(=O)c2ccccc2)CC1 (stereo unspecified)	none
O=C(Oc1ccc(C(=S)N2CCOCC2)cc1Cl)c1ccccc1F	none
O=C(Nc1ccc(S(=O)(=O)Nc2cnc3ccccc3n2)cc1)c1ccc([N+](=O)[O-])cc1Cl	rCAG RNA binder 48.7 | rCAG binder conf inactive | dCAG dye counter 6.0
O=C(O)c1ccc(NC(=S)NC(=O)C(c2ccccc2)c2ccccc2)cc1	none
O=[N+]([O-])c1cc(Br)cc(C=Nc2ccc3c(c2)OCO3)c1O	rCAG RNA binder 58 | rCAG binder conf 41 | dCAG dye counter 17
Nc1c(Br)cc(Br)c2c1C(=O)c1c(cccc1S(=O)(=O)O)C2=O	rCAG RNA binder 43 | rCAG binder conf 48 | dCAG dye counter 13
O=C(O)c1ccccc1C(=O)c1ccc(Sc2ccc(Cl)cc2)c([N+](=O)[O-])c1	rCAG RNA binder 64.1 | rCAG binder conf 71.2 | dCAG dye counter 32.0
CCc1nnc(NC(=O)Nc2ccc(OC)cc2)s1	none
COC(=O)c1ccc(CSC(=N)N)o1	none
Nc1[nH]c(C(=O)c2ccccc2)c(-c2ccc(Cl)cc2)c1C(=O)c1c[nH]c2ccc(Br)cc12	none (no result: DAGLB inhibitor, HTRA1 inhibitor)
N#CC1=C(N)Oc2cc(O)ccc2C1c1cccnc1 (stereo unspecified)	none
COCCN1C(=O)N[C@@H](c2cccc(C(F)(F)F)c2)[C@H](C(C)=O)[C@H]1C	none
CCOC(=O)[C@@H]1[C@H]2COc3ccc(Br)cc3[C@H]2N2C(=O)N(c3ccc(OC)cc3)C(=O)[C@]12C	none
CCOC(=O)c1c(C)[nH]c(C(=O)OCC(O)=C(C#N)c2nc3ccccc3[nH]2)c1C	rCAG RNA binder 42.1 | rCAG binder conf inactive | dCAG dye counter 14.3
O=[N+]([O-])c1ccc(O)c(/C=N/n2cnc3ccccc32)c1	none
COc1cc(/C=C2/C(=O)N(c3ccc(C)c(C)c3)N=C2C)cc([N+](=O)[O-])c1O	rCAG RNA binder 37.1 | rCAG binder conf 45.8 | dCAG dye counter 11.9
CC(=O)NS(=O)(=O)c1cccnc1Nc1ccc(Cl)c(Cl)c1	rCAG RNA binder 36.7 | rCAG binder conf 37.5 | dCAG dye counter 14.0
